Values after ≈ are worked out from the molar mass of the structure shown.
system: Streptococcus pneumoniae; experiment: Minimum inhibitory concentration measured against Streptococcus pneumoniae; type: functional

SMILES	MIC
CC(=O)NC[C@H]1CN(c2ccc(/C=C(\F)c3cccc(C=O)c3)c(F)c2)C(=O)O1	4 µg/mL (≈ 9.99 µM)
CC(=O)NC[C@H]1CN(c2ccc(/C=C(\F)c3cnc(N)nc3)c(F)c2)C(=O)O1	8 µg/mL (≈ 20.5 µM)
CC(=O)NC[C@H]1CN(c2ccc(/C=C(\Br)c3c(C)oc[n+]3C)c(F)c2)C(=O)O1	8 µg/mL
CC(=O)NC[C@H]1CN(c2ccc(/C=C/c3cccnc3)c(F)c2)C(=O)O1	16 µg/mL (≈ 45 µM)

More lines, now with the values ahead:

MIC	SMILES
4 µg/mL (≈ 10.7 µM)	CC(=O)NC[C@H]1CN(c2ccc(/C=C(/F)c3cccnc3)c(F)c2)C(=O)O1
1 µg/mL (≈ 2.1 µM)	CC(=O)NC[C@H]1CN(c2ccc(/C=C(\Br)c3cccc(C(C)=O)c3)c(F)c2)C(=O)O1
1 µg/mL (≈ 2.17 µM)	CC(=O)NC[C@H]1CN(c2ccc(/C=C(\Br)c3cccc(C=O)c3)c(F)c2)C(=O)O1
0.5 µg/mL (≈ 1.04 µM)	CC(=O)NC[C@H]1CN(c2ccc(/C=C(\Br)c3ccc(C(C)=O)s3)c(F)c2)C(=O)O1
1 µg/mL (≈ 2.3 µM)	CC(=O)NC[C@H]1CN(c2ccc(/C=C(\Br)c3ccncc3)c(F)c2)C(=O)O1

system: Moraxella catarrhalis; experiment: Minimum inhibitory concentration measured against Moraxella catarrhalis; type: functional

SMILES	MIC
CC(=O)NC[C@H]1CN(c2ccc(/C=C(\F)c3cccc(C=O)c3)c(F)c2)C(=O)O1	64 µg/mL (≈ 160 µM)
CC(=O)NC[C@H]1CN(c2ccc(/C=C(\F)c3cnc(N)nc3)c(F)c2)C(=O)O1	32 µg/mL (≈ 82.2 µM)
CC(=O)NC[C@H]1CN(c2ccc(/C=C(\Br)c3c(C)oc[n+]3C)c(F)c2)C(=O)O1	64 µg/mL
CC(=O)NC[C@H]1CN(c2ccc(/C=C/c3cccnc3)c(F)c2)C(=O)O1	16 µg/mL (≈ 45 µM)

Next, values leading:

MIC	SMILES
32 µg/mL (≈ 85.7 µM)	CC(=O)NC[C@H]1CN(c2ccc(/C=C(/F)c3cccnc3)c(F)c2)C(=O)O1
4 µg/mL (≈ 8.42 µM)	CC(=O)NC[C@H]1CN(c2ccc(/C=C(\Br)c3cccc(C(C)=O)c3)c(F)c2)C(=O)O1
1 µg/mL (≈ 2.17 µM)	CC(=O)NC[C@H]1CN(c2ccc(/C=C(\Br)c3cccc(C=O)c3)c(F)c2)C(=O)O1
2 µg/mL (≈ 4.16 µM)	CC(=O)NC[C@H]1CN(c2ccc(/C=C(\Br)c3ccc(C(C)=O)s3)c(F)c2)C(=O)O1
16 µg/mL (≈ 36.8 µM)	CC(=O)NC[C@H]1CN(c2ccc(/C=C(\Br)c3ccncc3)c(F)c2)C(=O)O1

system: Staphylococcus epidermidis; experiment: Minimum inhibitory concentration measured against Staphylococcus epidermidis; type: functional

SMILES	MIC
CC(=O)NC[C@H]1CN(c2ccc(/C=C(\F)c3cccc(C=O)c3)c(F)c2)C(=O)O1	0.5 µg/mL (≈ 1.25 µM)
CC(=O)NC[C@H]1CN(c2ccc(/C=C(\F)c3cnc(N)nc3)c(F)c2)C(=O)O1	4 µg/mL (≈ 10.3 µM)
CC(=O)NC[C@H]1CN(c2ccc(/C=C(\Br)c3c(C)oc[n+]3C)c(F)c2)C(=O)O1	16 µg/mL
CC(=O)NC[C@H]1CN(c2ccc(/C=C/c3cccnc3)c(F)c2)C(=O)O1	2 µg/mL (≈ 5.63 µM)

The next lines start with the values.

MIC	SMILES
4 µg/mL (≈ 10.7 µM)	CC(=O)NC[C@H]1CN(c2ccc(/C=C(/F)c3cccnc3)c(F)c2)C(=O)O1
1 µg/mL (≈ 2.1 µM)	CC(=O)NC[C@H]1CN(c2ccc(/C=C(\Br)c3cccc(C(C)=O)c3)c(F)c2)C(=O)O1
0.25 µg/mL (≈ 0.542 µM)	CC(=O)NC[C@H]1CN(c2ccc(/C=C(\Br)c3cccc(C=O)c3)c(F)c2)C(=O)O1
0.5 µg/mL (≈ 1.04 µM)	CC(=O)NC[C@H]1CN(c2ccc(/C=C(\Br)c3ccc(C(C)=O)s3)c(F)c2)C(=O)O1
2 µg/mL (≈ 4.61 µM)	CC(=O)NC[C@H]1CN(c2ccc(/C=C(\Br)c3ccncc3)c(F)c2)C(=O)O1

system: Staphylococcus aureus; experiment: Minimum inhibitory concentration measured against Staphylococcus aureus; type: functional

SMILES	MIC
CC(=O)NC[C@H]1CN(c2ccc(/C=C(\F)c3cccc(C=O)c3)c(F)c2)C(=O)O1	1 µg/mL (≈ 2.5 µM)
CC(=O)NC[C@H]1CN(c2ccc(/C=C(\F)c3cnc(N)nc3)c(F)c2)C(=O)O1	16 µg/mL (≈ 41.1 µM)
CC(=O)NC[C@H]1CN(c2ccc(/C=C(\Br)c3c(C)oc[n+]3C)c(F)c2)C(=O)O1	32 µg/mL
CC(=O)NC[C@H]1CN(c2ccc(/C=C/c3cccnc3)c(F)c2)C(=O)O1	4 µg/mL (≈ 11.3 µM)

Second part, the compound after the results:

MIC	SMILES
8 µg/mL (≈ 21.4 µM)	CC(=O)NC[C@H]1CN(c2ccc(/C=C(/F)c3cccnc3)c(F)c2)C(=O)O1
2 µg/mL (≈ 4.21 µM)	CC(=O)NC[C@H]1CN(c2ccc(/C=C(\Br)c3cccc(C(C)=O)c3)c(F)c2)C(=O)O1
0.5 µg/mL (≈ 1.08 µM)	CC(=O)NC[C@H]1CN(c2ccc(/C=C(\Br)c3cccc(C=O)c3)c(F)c2)C(=O)O1
1 µg/mL (≈ 2.08 µM)	CC(=O)NC[C@H]1CN(c2ccc(/C=C(\Br)c3ccc(C(C)=O)s3)c(F)c2)C(=O)O1
8 µg/mL (≈ 18.4 µM)	CC(=O)NC[C@H]1CN(c2ccc(/C=C(\Br)c3ccncc3)c(F)c2)C(=O)O1

organism: Rattus norvegicus; experiment: Inhibition of mitochondrial protein synthesis (MPS) in rat heart mitochondria; type: functional
In short: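 Rat heart mitochondria were incubated at 1 mg/mL protein (Bradford) in buffer with translation components (ADP, amino acids). Incorporation of S35 methionine was followed for 1 h at 30 °C, then quenched with cold 5% TCA/5 mM methionine. Triplicate aliquots were filtered, washed and counted. Compounds were tested at 6–7 concentrations, ≤1% organic. IC50 came from the linear portion of the percent-of-control curve, as the mean of ≥2 experiments.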

SMILES	IC50
CC(=O)NC[C@H]1CN(c2ccc(/C=C(\F)c3cccc(C=O)c3)c(F)c2)C(=O)O1	9.9 µM
CC(=O)NC[C@H]1CN(c2ccc(/C=C(\Br)c3c(C)oc[n+]3C)c(F)c2)C(=O)O1	54 µM
CC(=O)NC[C@H]1CN(c2ccc(/C=C/c3cccnc3)c(F)c2)C(=O)O1	7.8 µM

Next, values leading:

IC50	SMILES
33 µM	CC(=O)NC[C@H]1CN(c2ccc(/C=C(\Br)c3cccc(C=O)c3)c(F)c2)C(=O)O1
14 µM	CC(=O)NC[C@H]1CN(c2ccc(/C=C(\Br)c3ccncc3)c(F)c2)C(=O)O1

biological target: T1, Amine oxidase [flavin-containing] B (Rattus norvegicus, UniProt P19643); experiment: Inhibition of Monoamine oxidase B in rat primary hepatocytes; type: cell-based, Hepatocyte
T1 sequence (P19643 whole entry): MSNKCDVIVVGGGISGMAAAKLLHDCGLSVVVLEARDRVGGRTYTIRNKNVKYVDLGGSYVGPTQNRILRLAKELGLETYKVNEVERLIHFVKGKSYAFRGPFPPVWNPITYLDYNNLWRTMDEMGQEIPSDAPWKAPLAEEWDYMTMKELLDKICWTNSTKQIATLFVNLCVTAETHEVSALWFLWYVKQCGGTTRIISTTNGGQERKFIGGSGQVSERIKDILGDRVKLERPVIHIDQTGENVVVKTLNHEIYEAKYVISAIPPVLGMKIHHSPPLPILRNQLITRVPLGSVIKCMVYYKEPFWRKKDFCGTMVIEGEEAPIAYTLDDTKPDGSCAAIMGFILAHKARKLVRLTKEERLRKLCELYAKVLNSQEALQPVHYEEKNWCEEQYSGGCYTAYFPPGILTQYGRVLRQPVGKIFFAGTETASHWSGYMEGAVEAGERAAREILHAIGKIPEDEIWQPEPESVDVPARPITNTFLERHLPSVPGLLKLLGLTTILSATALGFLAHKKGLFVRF

SMILES	IC50
CC(=O)NC[C@H]1CN(c2ccc(/C=C(\F)c3cccc(C=O)c3)c(F)c2)C(=O)O1	> 300 µM
CC(=O)NC[C@H]1CN(c2ccc(/C=C(\Br)c3c(C)oc[n+]3C)c(F)c2)C(=O)O1	21 µM
CC(=O)NC[C@H]1CN(c2ccc(/C=C/c3cccnc3)c(F)c2)C(=O)O1	59 µM

Continued, values first:

IC50	SMILES
> 300 µM	CC(=O)NC[C@H]1CN(c2ccc(/C=C(\Br)c3cccc(C=O)c3)c(F)c2)C(=O)O1
186 µM	CC(=O)NC[C@H]1CN(c2ccc(/C=C(\Br)c3ccncc3)c(F)c2)C(=O)O1

system: Enterococcus faecium; experiment: Minimum inhibitory concentration measured against Enterococcus faecium; type: functional

SMILES	MIC
CC(=O)NC[C@H]1CN(c2ccc(/C=C(\F)c3cccc(C=O)c3)c(F)c2)C(=O)O1	1 µg/mL (≈ 2.5 µM)
CC(=O)NC[C@H]1CN(c2ccc(/C=C(\F)c3cnc(N)nc3)c(F)c2)C(=O)O1	8 µg/mL (≈ 20.5 µM)
CC(=O)NC[C@H]1CN(c2ccc(/C=C(\Br)c3c(C)oc[n+]3C)c(F)c2)C(=O)O1	32 µg/mL
CC(=O)NC[C@H]1CN(c2ccc(/C=C/c3cccnc3)c(F)c2)C(=O)O1	2 µg/mL (≈ 5.63 µM)

Next, values leading:

MIC	SMILES
4 µg/mL (≈ 10.7 µM)	CC(=O)NC[C@H]1CN(c2ccc(/C=C(/F)c3cccnc3)c(F)c2)C(=O)O1
1 µg/mL (≈ 2.1 µM)	CC(=O)NC[C@H]1CN(c2ccc(/C=C(\Br)c3cccc(C(C)=O)c3)c(F)c2)C(=O)O1
0.5 µg/mL (≈ 1.08 µM)	CC(=O)NC[C@H]1CN(c2ccc(/C=C(\Br)c3cccc(C=O)c3)c(F)c2)C(=O)O1
0.5 µg/mL (≈ 1.04 µM)	CC(=O)NC[C@H]1CN(c2ccc(/C=C(\Br)c3ccc(C(C)=O)s3)c(F)c2)C(=O)O1
1 µg/mL (≈ 2.3 µM)	CC(=O)NC[C@H]1CN(c2ccc(/C=C(\Br)c3ccncc3)c(F)c2)C(=O)O1

Reference: ChEMBL document CHEMBL1134857, “The synthesis and biological evaluation of a novel series of antimicrobials of the oxazolidinone class” (Bioorg Med Chem Lett, 2002)
